In the library only some 2.1% were active in any assay of this set; here they are far more common.
HTR2A ag – activates the mouse 5-HT2A serotonin receptor | CHO-K1 mHTR2A beta-arrestin complementation, luminescence; percent of 30 µM serotonin response | activation, % at 7.6 µM | AID 624169 | 0.66% of 360,000 active;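 active = activation above a run cutoff, the mean activation of all tested compounds plus 3 SD, cut at about 14% in these data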;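 also: 0% = plate median of compound wells and 100% = 30 µM serotonin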
Target sequence (P35363 whole entry, looked up): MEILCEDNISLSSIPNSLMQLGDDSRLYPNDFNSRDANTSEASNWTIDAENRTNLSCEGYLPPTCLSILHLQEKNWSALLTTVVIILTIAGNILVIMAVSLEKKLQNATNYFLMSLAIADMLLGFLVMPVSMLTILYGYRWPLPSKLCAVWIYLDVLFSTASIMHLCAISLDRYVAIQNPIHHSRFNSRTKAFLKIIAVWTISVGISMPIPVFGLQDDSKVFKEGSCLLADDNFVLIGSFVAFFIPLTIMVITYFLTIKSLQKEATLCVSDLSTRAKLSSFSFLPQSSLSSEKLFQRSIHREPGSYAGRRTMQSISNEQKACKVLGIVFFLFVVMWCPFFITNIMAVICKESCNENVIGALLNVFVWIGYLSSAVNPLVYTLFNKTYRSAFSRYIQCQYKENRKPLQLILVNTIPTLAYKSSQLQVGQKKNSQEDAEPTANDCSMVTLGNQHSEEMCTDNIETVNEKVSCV
CCR6 antag – CCR6 (human) receptor antagonism; P51684; CHO-K1 CCR6 PathHunter beta-arrestin, luminescence, CCL20-stimulated; inhibition, % at 20 µM; 0.49% of 340,000 active; AID 493098;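 active = compounds whose inhibition of the agonist-driven luminescence signal at 20 µM reaches about 50%, limit read from the data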;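 also: cells stimulated with CCL20 at 14 nM final; plate controls were DMSO with CCL20 for no effect and DMSO without agonist for full effect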
APJ ag – activates the human apelin receptor APJ. activation, % at 20 µM. CHO-K1 APJ PathHunter beta-arrestin, luminescence; 0% DMSO wells, 100% apelin. 0.11% of 330,000 active. P35414;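 active = activation more than six SD over the plate average, tested at 20 µM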;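 also: 0% = DMSO alone and 100% = apelin-13 at 10 nM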
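Incubation: overnight seeding, 90 min compound at 25 °C, 1 h detection; test system: PathHunter CHO-K1 APJ (AGTRL-1) beta-arrestin reporter cells; amount: 1000 cells/well; doses: one dose, 20 µM compound, 1% DMSO; measured by: beta-gal luminescence; measure: agonist-driven arrestin binding to APJ; benchmarks: negative DMSO alone, positive Apelin-13 at 10 nM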
CXCR6 block – CXCR6 (human) receptor inhibition. inhibition, % at 20 µM. CHO-K1 PathHunter CXCR6 beta-arrestin, luminescence. 0.36% of 360,000 active; in the data active = inhibition above about 34%, passing the limit was not always enough;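 also: antagonist mode with CXCL16 agonist at 10 nM final; 0% = 10 nM CXCL16 with DMSO and 100% = unstimulated wells without agonist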
APJ antag – antagonists of human APJ apelin receptor; P35414; CHO-K1 APJ beta-arrestin complementation, luminescence; inhibition, % at 20 µM; 0.32% of 330,000 active;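 active = inhibition above about 40% at 20 µM, limit read from the data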;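 also: cells challenged with 10 nM apelin-13 agonist together with compound; plate controls were apelin-13 plus DMSO wells for no effect and DMSO wells lacking apelin-13 for full effect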
EBI2 antag – antagonists of human EBI2 receptor. inhibition, % at 5 µM. P32249. 0.81% of 360,000 active. AID 651636. EBI2 beta-arrestin recruitment, luminescence, 7a,25-OHC stimulated; in the data active = inhibition above about 38%;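 also: enzyme fragment complementation signal reports receptor beta-arrestin coupling in cells; 0% = agonist plus DMSO wells and 100% = wells without agonist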
EBI2 conf – confirmation of human EBI2 receptor antagonists; shares compounds with EBI2 antag; EBI2 beta-arrestin luminescence, 7a,25-OHC antagonism; inhibition, % at 5 µM; 29% of 2,400 active; AID 651997;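 active = inhibition of at least 50%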
EBI2 ag – EBI2 agonism counter-screen | shares compounds with EBI2 antag | 2,400 tested, under 10 active | activation, % at 5 µM | EBI2-expressing cells, agonist mode, luminescence, 60 min; 0% vehicle, 100% 7α,25-dihydroxycholesterol control;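 active = activation of at least 50%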
bGal cs – counter-screen for EBI2 antagonists: E. coli beta-galactosidase inhibition; shares compounds with EBI2 antag; purified beta-galactosidase, luminescent Galacton Star, 15 min; inhibition, % at 5 µM; 1% of 2,400 active;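 active = replicate-average signal at least 3 plate SD below neutral wells, shown as high inhibition, flagging enzyme-inhibiting false positives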;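 also: 0% = DMSO wells with enzyme and 100% = wells lacking enzyme; higher means stronger loss of beta-gal luminescence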
The depositor's hits bear a star.

What do the screens show for `Cc1ccc(CC(=O)N2CCN(Cc3ccccc3)CC2)cc1`?
HTR2A ag: 4; CCR6 antag: 12; APJ ag: -4; CXCR6 block: -5; APJ antag: 4; EBI2 antag: 10

How did Cc1ccc(OCC(=O)N2CCN(Cc3ccc([N+](=O)[O-])cc3)CC2)cc1 do in these assays?
HTR2A ag: 3; CCR6 antag: 4; APJ ag: -1; CXCR6 block: -13; APJ antag: 2; EBI2 antag: 94*; EBI2 conf: 71*; EBI2 ag: 1; bGal cs: 11

Results for CCn1nc(/C=C/c2ccccc2)nc2c(=O)n(C)c(=O)nc1-2 ?
HTR2A ag: -1; CCR6 antag: 27; APJ ag: 0; CXCR6 block: -2; APJ antag: -70; EBI2 antag: 24

What do the screens show for `CN1C(=O)C(=Cc2ccc(N3CCOCC3)o2)C(=O)N(C)C1=O`?
HTR2A ag: 1; CCR6 antag: 17; APJ ag: -3; CXCR6 block: 2; APJ antag: 9; EBI2 antag: -6

What do the screens show for `O=P1(N(CCCl)CCCl)NCCCO1` (stereo not drawn)?
HTR2A ag: -2; CCR6 antag: 0; APJ ag: -5; CXCR6 block: 4; APJ antag: 6; EBI2 antag: -10

What do the screens show for `COC(=O)C12CCc3cc(OC)ccc3C1=CC(=O)C2` (stereo not drawn)?
HTR2A ag: 1; CXCR6 block: 2; EBI2 antag: 3

Results for COC(=O)C1=C(c2ccc(F)cc2F)C[C@@H]2CC[C@H]1N2C(=O)NC1CCCCC1 ?
HTR2A ag: -4; CCR6 antag: 16; APJ ag: -6; CXCR6 block: 1; APJ antag: 4; EBI2 antag: 4

What do the screens show for `CCn1c(O)c(N=Nc2cccc(S(=O)(=O)N3CCOCC3)c2)c(=O)n(CC)c1=S`?
HTR2A ag: -1; CCR6 antag: 24; APJ ag: -5; CXCR6 block: 3; APJ antag: 20; EBI2 antag: 12

Results for CCN1C(=O)C(=Cc2ccc(C)s2)C(=O)N(CC)C1=S ?
HTR2A ag: -2; CCR6 antag: -35; APJ ag: 0; CXCR6 block: -11; APJ antag: -8; EBI2 antag: 5

Results for O=C1NC(=O)N(Cc2ccco2)C(=O)/C1=C/c1ccc(-c2cccc([N+](=O)[O-])c2)o1 ?
HTR2A ag: 5; CCR6 antag: 65*; APJ ag: -4; CXCR6 block: 35; APJ antag: 24; EBI2 antag: 24

What do the screens show for `O=C(COc1ccc(Cl)cc1)N1CCN(Cc2ccccc2)CC1`?
HTR2A ag: 9; CCR6 antag: 5; APJ ag: 2; CXCR6 block: -6; APJ antag: 15; EBI2 antag: 91*; EBI2 conf: 66*; EBI2 ag: -1; bGal cs: -5

What do the screens show for `O=C(C1CCN(c2nc3ccc(Br)cc3s2)CC1)N1CCC2(CC1)OCCO2`?
HTR2A ag: -1; CCR6 antag: 12; APJ ag: -1; CXCR6 block: 5; APJ antag: -3; EBI2 antag: 56*; EBI2 conf: 12; EBI2 ag: 0; bGal cs: 0

What do the screens show for `Cc1ccc(OCC(=O)N2CCN(CC3CC4C=CC3C4)CC2)cc1` (stereo not drawn)?
HTR2A ag: -3; CCR6 antag: 18; APJ ag: -2; CXCR6 block: -6; APJ antag: 17; EBI2 antag: 84*; EBI2 conf: 62*; EBI2 ag: -1; bGal cs: -5

What do the screens show for `CC(C)NC(C)Cc1ccc(I)cc1` (stereo not drawn)?
HTR2A ag: -4; CCR6 antag: 8; APJ ag: 1; CXCR6 block: 9; APJ antag: 1; EBI2 antag: -3

Results for O=C(COc1ccccc1)N1CCN(CC2CC=CCC2)CC1 (stereo not drawn) ?
HTR2A ag: 0; CCR6 antag: 8; APJ ag: 2; CXCR6 block: 1; APJ antag: 1; EBI2 antag: 68*; EBI2 conf: 34; EBI2 ag: 0; bGal cs: 8

What do the screens show for `CCOC(=O)c1cncn1[C@@H](C)c1ccccc1`?
HTR2A ag: 0; CCR6 antag: 7; APJ ag: 0; CXCR6 block: 3; APJ antag: -2; EBI2 antag: 56*; EBI2 conf: 30; EBI2 ag: -1; bGal cs: 2

What do the screens show for `COc1ccc(OCC(=O)N2CCN(Cc3ccc4c(c3)OCO4)CC2)cc1`?
HTR2A ag: 9; CCR6 antag: 7; APJ ag: -1; CXCR6 block: -1; APJ antag: 17; EBI2 antag: 86*; EBI2 conf: 59*; EBI2 ag: 0; bGal cs: 9

Results for Cc1cc(C(=O)CS(=O)(=O)c2ccccc2)cc(C)c1OC(=O)N(C)C ?
HTR2A ag: 2; CCR6 antag: 6; APJ ag: -3; CXCR6 block: -8; APJ antag: 1; EBI2 antag: -32

Results for CN(C)CCN=Cc1c(O)n(-c2cccc3ccccc23)c(=O)[nH]c1=O ?
HTR2A ag: -1; CCR6 antag: -2; APJ ag: -3; CXCR6 block: 5; APJ antag: 1; EBI2 antag: -4

Results for O=C(c1cn(Cc2ccccc2)c2ccccc12)C1CC1 ?
HTR2A ag: -9; CCR6 antag: 14; APJ ag: -4; CXCR6 block: 3; APJ antag: 9; EBI2 antag: -4

What do the screens show for `O=C(COc1ccc(Cl)cc1)N1CCN(C2CCCC2)CC1`?
HTR2A ag: -6; CCR6 antag: 3; APJ ag: -1; CXCR6 block: 5; APJ antag: 13; EBI2 antag: 89*; EBI2 conf: 67*; EBI2 ag: -1; bGal cs: -13

Results for COc1ccc(OCC(=O)N2CCN(Cc3ccc(SC)cc3)CC2)cc1 ?
HTR2A ag: 0; CCR6 antag: 2; APJ ag: -3; CXCR6 block: -4; APJ antag: 8; EBI2 antag: 71*; EBI2 conf: 50*; EBI2 ag: 0; bGal cs: -3

Screening results deposited in PubChem BioAssay by several laboratories.
